This note sets out measurements from ChEMBL document CHEMBL4340565, “First-generation structure-activity relationship studies of 2,3,4,9-tetrahydro-1H-carbazol-1-amines as CpxA phosphatase inhibitors” (Bioorg Med Chem Lett, 2019).

The EC50 is the midpoint of the concentration-response curve.

Data set [1] in a line: Inhibition of CpxA in Escherichia coli harboring lacZ reporter gene assessed as activation of CpxR incubated for 5 hrs by beta-galactosidase assay. The method in brief: (§1)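 Read-out is a CpxR-responsive lacZ reporter in a modified E. coli strain, measured as beta-galactosidase activity. Where potency is given it is an EC50. Values are mean ± SEM of at least three separate experiments, each run in triplicate. Compounds showing cytotoxicity or general stress-response activation were not scored.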

Data set [2] relates to Escherichia coli. Briefly: Inhibition of CpxA phosphatase activity in Escherichia coli assessed as increase in the ratio of CpxR-P to CpxR at 10 uM incubated for 5 hrs by densitometric method. The method in brief:
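Wild-type and ΔcpxA E. coli were grown in medium with 0.4% glucose, with 0 or 10 μM compound. CpxR phosphorylation was resolved by Phos-Tag gel and Western blot. His6CpxR incubated with 0 or 20 mM acetyl phosphate served as a marker. The CpxR-P:CpxR ratio was quantified by densitometry, as average and standard deviation of 5 independent experiments.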

The test system of data set [3] is Escherichia coli. Briefly: Inhibition of CpxA in Escherichia coli harboring lacZ reporter gene assessed as activation of CpxR up to 80 uM incubated for 5 hrs by beta-galactosidase assay. The gist of the method: as §1
A general note: A reporter such as luciferase makes a cellular process visible.

Data set [4] in a line: Drug uptake in Escherichia coli BW25113 at 16 to 128 ug/ml incubated for 1 to 40 mins by UHPLC-Q/TOF analysis. The format is ADME. The method in brief:
(§2)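 Isogenic E. coli strains: wild-type efflux or TolC-deficient (efflux-deficient), each with or without an arabinose-induced large outer-membrane pore (hyperporinated). Cells were incubated with increasing compound concentrations. Intracellular accumulation was measured by mass spectrometry after 1 and 40 min.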

Data set [5] in a line: Drug uptake in Escherichia coli BW25113 harboring tolC deletion mutant at 16 to 128 ug/ml incubated for 1 to 40 mins by UHPLC-Q/TOF analysis. Type of data set: ADME. The method in brief: as §2
A short description of data set [6]: Drug uptake in Escherichia coli BW25113 deltatolCygiBCattTn7::mini-Tn7T-Kmr-araC-ParaBAD-fhuAdeltaCdelta4L at 16 to 128 ug/ml incubated for 1 to 40 mins by UHPLC-Q/TOF analysis. The format is ADME. The gist of the method:
as §2

Data set [7] in a line: Drug uptake in Escherichia coli BW25113 attTn7::mini-Tn7T-Kmrr-araC-ParaBAD-fhuAdeltaCdelta4L at 16 to 128 ug/ml incubated for 1 to 40 mins by UHPLC-Q/TOF analysis. Type of data set: ADME. The method in brief:
as §2

Active and inactive are the calls of the source. The rule behind the calls is not given here.

Turning to `O=[N+]([O-])c1ccc2[nH]c3c(c2c1)CCCC3`, in data set [1] (read-out: EC50), the EC50 was over 160 µM.
Still for that read-out and setting: to `NC1CCCc2c1[nH]c1c(F)cccc21` (racemic) belongs 56.8 µM; to `COc1ccc2[nH]c3c(c2c1)CCCC3N` (racemic), over 100 µM; to `NC1CCCc2c1[nH]c1cc(F)ccc21` (racemic), 11.9 µM.
Same read-out and setting: the result for `OC1CCCc2c1[nH]c1ccccc21` (stereo not given) reads over 100 µM; that for `CC(N)c1cc2cc(Br)ccc2[nH]1` (stereo not given), 44.2 µM.
On the same count and under the same terms, to `Cc1ccc2[nH]c3c(c2c1)CCCC3N` (racemic) belongs 34.1 µM; to `NC1CCCc2c1[nH]c1ccc(C(F)(F)F)cc21` (racemic), 23.1 µM.
Regarding `NC1CCCc2c1[nH]c1ccc([N+](=O)[O-])cc21` (racemic), the inhibition result in the data set with Escherichia coli [2] is “Active”. The concentration giving a half-maximal response (EC50) in data set [1] (read-out: EC50) is 24.8 µM.
For the compound `C[C@@H](N)C(=O)Nc1ccc(F)c(F)c1`, the inhibition entry with Escherichia coli [3] was “inactive”.
`COC(=O)c1ccc2[nH]c3c(c2c1)CCCC3N` (racemic): the half-maximal effective concentration (EC50) in data set [1] (read-out: EC50) was over 100 µM.
As to `N[C@@H]1CCCc2c1[nH]c1ccc(F)cc21`, in the data set on Escherichia coli [2], the inhibition entry was “Active”. For the same compound, in data set [1] (read-out: EC50), the half-maximal effective concentration (EC50) amounted to 3.5 µM.
`NC1CCCc2c1[nH]c1ccc(Cl)cc21` (racemic): the EC50 in data set [1] (read-out: EC50) worked out at 10.9 µM.
On the same count and under the same terms, to `N[C@@H]1CCCc2c1[nH]c1cc(F)c(F)cc21` belongs 1.1 µM.
For `Fc1ccc2[nH]c3c(c2c1)CCCC3`, the Drug uptake entry in data set [4] was “Active”; in data set [5], “Not Active”.
With `N[C@H](Cc1ccccc1)C(=O)Nc1ccc(F)cc1`, the inhibition entry with Escherichia coli [3] is “inactive”.
`NCc1cc2cc(F)ccc2[nH]1`: in data set [1] (read-out: EC50), the EC50 turned out to be 79.5 µM.
Turning to `NC1CCCc2c1[nH]c1ccccc21` (racemic), the EC50 in data set [1] (read-out: EC50) stood at 30.2 µM.
For the compound `C[C@@H](N)C(=O)Nc1ccc(F)cc1`, in the data set with Escherichia coli [3], the inhibition entry is “inactive”.
As to `N[C@H]1CCCc2c1[nH]c1ccc(F)cc21`, the EC50 in data set [1] (read-out: EC50) was over 100 µM.
The same measure, in the same setting: the result for `NC1CCCc2c1[nH]c1cc(F)c(F)cc21` (racemic) reads 2.7 µM.
`NC1CCCc2c1[nH]c1cccc(F)c21` (racemic): the 50% effective concentration (EC50) in data set [1] (read-out: EC50) was found to be 65.9 µM.
Turning to `CC(C)[C@@H](N)C(=O)Nc1ccc(F)cc1`, the inhibition result in the data set with Escherichia coli [3] is “inactive”.
Still for that read-out and setting: the result for `CC(C)[C@@H](N)C(=O)Nc1ccc(F)c(F)c1` reads “inactive”; that for `CCC(C)[C@@H](N)C(=O)Nc1ccc(F)cc1` (stereo not given in full), “inactive”.
In the case of `NC1CCCc2c1[nH]c1cccc(C(F)(F)F)c21` (racemic), the half-maximal effective concentration (EC50) in data set [1] (read-out: EC50) was over 100 µM.
The same measure, in the same setting: to `NC1CCCc2c1[nH]c1c(C(F)(F)F)cccc21` (racemic) belongs over 100 µM; to `N#Cc1ccc2[nH]c3c(c2c1)CCCC3N` (racemic), over 100 µM.
Regarding `NC1CCCc2c1[nH]c1ccc(S(N)(=O)=O)cc21` (racemic), in data set [1] (read-out: EC50), the 50% effective concentration (EC50) was over 100 µM.
Turning to `NC1CCCc2c1[nH]c1ccc(Br)cc21` (racemic), the 50% effective concentration (EC50) result in data set [1] was “Nd(Toxic)”.
On the same count and under the same terms, to `NC1CCCc2c1[nH]c1cc(C(F)(F)F)ccc21` (racemic) belongs “Nd(Toxic)”.
As for `NC1CCCc2c1[nH]c1ccc(F)cc21` (racemic), the Drug uptake entry in data set [4], in data set [5], in data set [6] and in data set [7] was “Active” each time. In addition, the EC50 in data set [1] (read-out: EC50) came out at 7.7 µM.
On to `NC1CCCc2c1[nH]c1ccc(C(=O)O)cc21` (racemic), for which, in data set [1] (read-out: EC50), the concentration for a half-maximal effect (EC50) was over 100 µM.
